# This is a sample that favours compounds with a hit; in the whole collection about 2.2% have one here.
# NR2E3 ag-1: agonists of human NR2E3 nuclear receptor; inhibition of corepressor binding, % at 3.98 µM; 360,000 compounds, 0.35% hits; CHO-S Gal4-NCOR/VP16-NR2E3 two-hybrid, luciferase; Q9Y5X4;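 active means inhibition above the mean of all tested compounds plus 3 SD, cut at about 70% in these data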;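 further: 0% = DMSO with NR2E3 transfected cells and 100% = cells lacking NR2E3 construct; higher means lower luciferase signal from less NR2E3 corepressor binding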
# SMARCA2 activ: increases SMARCA2 function in MMTV reporter cells; MG213 cells, MMTV-luciferase reporter, dexamethasone, overnight; activation, % at 9.1 µM; 370,000 compounds, 1% hits; in the data active means activation above about 7.8%;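 further: 0% = vehicle wells and 100% = reference activator wells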
# GalR3 antagonist: antagonists of human GalR3; inhibition, % at 3 µM; 360,000 compounds, 0.44% hits; HEK293 GalR3-CNG cAMP membrane potential fluorescence; galR3 body fused to GalR1 C-terminus;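 active means inhibition above the screen-wide average plus 3 SD, cut at about 13% in these data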;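 further: forskolin and galanin both at EC90 stimulate the cells; cAMP rise reported by CNG channel membrane potential dye signal; 0% = forskolin plus galanin with DMSO and 100% = forskolin alone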
# Target sequence (O60755 1-299 limits assumed): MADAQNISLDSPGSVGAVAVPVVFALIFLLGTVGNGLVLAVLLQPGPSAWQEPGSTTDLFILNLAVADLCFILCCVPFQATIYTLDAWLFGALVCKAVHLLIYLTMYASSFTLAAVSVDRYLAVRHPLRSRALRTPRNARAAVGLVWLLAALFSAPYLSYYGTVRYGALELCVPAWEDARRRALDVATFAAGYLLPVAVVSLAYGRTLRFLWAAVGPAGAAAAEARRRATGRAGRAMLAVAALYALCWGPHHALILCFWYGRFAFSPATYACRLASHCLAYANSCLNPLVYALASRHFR
# NR2E3 ag-2: activates human photoreceptor nuclear receptor NR2E3; GST-NR2E3/biotin-RetCOR TR-FRET, 1536-well; inhibition of corepressor binding, % at 4.78 µM; 320,000 compounds, 0.12% hits; AID 2300;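 active means percent inhibition above the cutoff of mean plus 3 SD of all tested compounds, set per screening campaign, cut at about 20% in these data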;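 further: 0% = DMSO wells and 100% = biotin wells as full block of FRET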
#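 Test system: GST-NR2E3 and biotin-RetCOR proteins | Quantity: 1.35 nM GST-tagged NR2E3 final | Medium: Tris pH 7.5 | Also added: 7 nM biotin-RetCOR | Dosing: Compound at 4.8 µM, single dose | Timing: 5 h at 4 °C | Detection: Time-resolved FRET | Read-out basis: Percent inhibition | Benchmarks: Biotin wells as high control, 0.6% DMSO wells as low control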
# COUP-TFII inh: inhibitors of human COUP-TFII (NR2F2); AID 686940; inhibition, % at 8.6 µM; HEK293T NGFI-A luciferase reporter, luminescence; 370,000 compounds, 0.7% hits;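 active means inhibition above a per-plate cutoff, mean inhibition of test wells between control levels plus 3 SD, cut at about 38% in these data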;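 further: cells cotransfected with COUP-TFII expression vector driving the NGFI-A reporter; 0% = median of COUP-TF2 test wells and 100% = reporter-only cells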
# SMARCA2 act conf: SMARCA2 activation, confirmation screen. AID 652260. MG213 cells, MMTV-luciferase with dexamethasone, luminescence, overnight; MG213 cells expressing E1A, Rb sequestered; DMSO wells 0%, reference activator 100%. 3,500 compounds, 30% hits. shares compounds with SMARCA2 activ. activation, % at 9.1 µM;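 active means activation above its plate's cutoff, the mean activation of tested wells plus 3 SD, cut at about 7.9% in these data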
# GAL4-VP16 Luc: activates GAL4-VP16 luciferase, flagging SMARCA2 activator hits; shares compounds with SMARCA2 activ; HEK293 GAL4-VP16 pG5luc reporter, luciferase luminescence; scaled: DMSO wells 0%, SAHA wells 100%; activation, % at 9.1 µM; 3,500 compounds, 41% hits;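 active means activation above the solvent-only control well mean plus 3 SD, averaged across control plates, cut at about 5.2% in these data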
# * = called active by the depositor; / = no result given.
SMILES,NR2E3 ag-1,SMARCA2 activ,GalR3 antagonist,NR2E3 ag-2,COUP-TFII inh,SMARCA2 act conf,GAL4-VP16 Luc
CC1(N=Cc2cc(Cl)ccc2O)COP(=O)(Nc2ccccc2)OC1 (stereo not drawn),-13,8.2*,-6,/,12,-1,1
CC1(c2ccc3ccccc3c2)NC(=O)N(CC(=O)NCc2cccs2)C1=O (stereo not drawn),-16,9.6*,-8,-1,2,0,1
CCOC(=O)[C@]12CCCC=C1N(Cc1ccc(OC)cc1)C(=O)[C@@H]2CC(=O)NCCc1ccccc1OC,/,-4,/,/,-1,/,/
O=C(Nc1ccc(NS(=O)(=O)c2ccccc2)cc1)c1ccc(Cl)cc1,8,-2,0,-2,-13,/,/
Cc1ccnc2c1ccc1ccccc12,-20,-1,-10,-3,-3,/,/
Cc1cc(C)n(-c2nc(Nc3ccccc3C)nc(-n3nc(C)cc3C)n2)n1,/,-1,-5,0,6,/,/
COC(=O)C1CN(Cc2ccc(Cl)cc2)CCS(=O)(=O)N1Cc1cn(Cc2ccc(Cl)cc2)nn1 (stereo not drawn),/,1,/,/,3,/,/
Cc1ccc(NC(=O)c2ncc(Cl)c(Cl)c2Cl)cc1C,-16,8.2*,-3,0,-29,4,9.5*
O=C(NCc1cccs1)C1CCCN1C(=O)Nc1ccccc1Cl (stereo not drawn),-14,-2,-8,5,-11,/,/
O=C(CCNC(=O)c1ccc([N+](=O)[O-])cc1)NCCc1ccc(Cl)cc1,-9,-2,-5,3,-5,/,/
O=C1C[C@H](c2ccc3ccccc3c2)N=C2N1/C(=C\c1ccccc1)[C@@H](c1ccccc1C(F)(F)F)N2Cc1ccc2c(c1)OCO2,/,/,/,/,23,/,/
Cc1cc(OCC(=O)N(C)C2CCCCC2)ccc1Cl,-123,10*,-7,2,-12,6,17*
COc1ccccc1CC(=O)Nc1cccc(S(=O)(=O)N2CCOCC2)c1,5,-2,-3,1,3,/,/
Cc1ccc2nc(Cl)c(C3CC(c4cccs4)=NN3S(C)(=O)=O)cc2c1 (stereo not drawn),-21,11*,-2,-1,-19,-1,1
Cc1cc(C)cc(NC(=O)NC2CCN(S(=O)(=O)c3ccc(F)cc3)CC2)c1,/,0,/,/,-11,/,/
Cc1cccc(CN2C(=O)/C(=C\c3ccc(C(=O)NCCCN4CCN(C)CC4)cc3)Oc3ccccc32)c1,-28,8.5*,0,0,19,12*,-1
CCCCCCCCN1C(=O)[C@@H](CC(=O)N2CCCCC2)C[C@@]2(C(=O)OC)C1=C[C@H](C(C)C)O[C@@H]2C1CC1,/,-2,/,/,7,/,/
COc1cccc2c1[C@H](/C=C/c1ccccc1)[C@@H]([C@H](O)CO)OC2,/,-2,/,/,11,/,/
C[C@H]1[C@@H](NC(=O)c2ccc(C(C)(C)C)cc2)CC[C@@]23CCCN2C(=O)CCC[C@@H]13,/,/,/,/,-4,/,/
Cc1cccc(NC(=O)CSc2nnc(-c3cnccn3)n2Cc2ccco2)c1,5,-3,-2,-2,8,/,/
N/C(=N\OC(=O)c1ccccc1Cl)c1cccnc1,-131,8.8*,-3,-2,-19,18*,7.8*
COc1ccc2[nH]c3c(C)c4ccncc4c(C)c3c2c1,-4,16*,1,-7,-34,48*,1
CCC[C@H]1[C@@H](OC(=O)N2CCN(c3ccccc3)CC2)CC[C@@]23CCCN2C(=O)CCC[C@@H]13,/,/,/,/,-3,/,/
Nc1cccnc1Sc1cccc(Cl)c1,-5,-5,-3,0,8,/,/
O=C1c2cccc3c([N+](=O)[O-])ccc(c23)C(=O)N1c1ccccn1,5,14*,-6,-2,-13,-16,6.5*
SMILES,NR2E3 ag-1,SMARCA2 activ,GalR3 antagonist,NR2E3 ag-2,COUP-TFII inh,SMARCA2 act conf,GAL4-VP16 Luc
CC1CCN(C(=S)NC(=O)c2cccc([N+](=O)[O-])c2)CC1,12,8.6*,-4,-3,8,-1,0
O=C1Nc2c(ccc(Cl)c2Cl)C(=O)C1(F)c1ccccc1 (stereo not drawn),16,8.3*,-5,2,0,-3,0
N=c1n(CCN2CCCC2)c2ccccc2n1CC(O)c1ccc(Cl)c(Cl)c1 (stereo not drawn),10,14*,-9,0,-22,-10,2
Cc1ccc(/C=C2\SC(=O)N(CCC(=O)N3CCN(C)CC3)C2=O)cc1,-39,8.9*,-6,6,-11,5,6.6*
Cc1ccccc1Oc1ccc(NC(=O)C2CC=CCC2C(=O)O)cc1 (stereo not drawn),-7,-2,-4,3,-8,/,/
Cc1ccccc1Cn1cc(NS(=O)(=O)c2cn(C)nc2C)cn1,-29,8.8*,-2,6,4,-2,2
Cc1ccc2c(ccc[n+]2CC(=O)c2ccccc2)c1,-5,12*,-9,-4,14,-4,0
COc1cc(OC)nc(C(NC(=O)C2CCN(Cc3c[nH]c4ccccc34)CC2)c2ccc(Cl)cc2)n1 (stereo not drawn),18,12*,-4,/,-17,-4,1
Cc1ccc(-c2cc(-c3ccccc3)[nH]c(=S)c2C#N)cc1,3,-4,1,6,8,/,/
Cc1ccc(CN2CCN(c3ccccn3)CC2)s1,1,9.6*,0,-4,-19,3,0
O=C1C(=O)N(CCN2CCOCC2)C(c2ccccc2)/C1=C(\O)c1ccc2c(c1)OCCO2 (stereo not drawn),-12,1,-1,11,4,/,/
O=C(NCCN1CCC(Cc2ccccc2)CC1)C1CCCN(S(=O)(=O)c2ccccc2)C1 (stereo not drawn),/,-3,/,/,34,/,/
O=C(c1ccco1)N(Cc1cccnc1)C(c1ccccc1)c1nc2ccccc2[nH]1 (stereo not drawn),-43,8.6*,-5,/,-12,11*,6.1*
O=c1c2ccccc2nnn1CSc1ccccc1F,-88,11*,-8,0,-37,4,13*
O=C(NCCCNCCCNC(=O)c1ccccn1)c1ccccn1,-15,12*,-7,1,7,-3,1
COc1ccc(C2CC2C(=O)c2ccccn2)cc1 (stereo not drawn),-68,8.6*,-5,0,6,5,5
COC(=O)[C@]12C[C@H](CC(=O)NCc3ccc(OC)c(OC)c3)C(=O)N(Cc3ccco3)C1=C[C@H](C(C)C)O[C@@H]2C1CC1,/,-1,/,/,-4,/,/
CCCCCCCCN1C(=O)[C@@H](CC(=O)NCCc2ccccc2OC)C[C@@]2(C(=O)OC)C1=C[C@H](C(C)(C)C)O[C@@H]2C,/,3,-3,/,-5,/,/
O=C(/C=C/c1ccco1)NC(=S)Nc1cccc(C(=O)O)c1,-38,8.4*,-9,3,-17,6,1
CC(=O)c1c(C)[nH]c(C(=O)Nc2ccccc2C)c1C,/,/,/,/,-6,/,/
CCS(=O)(=O)c1c([N+](=O)[O-])ncn1C,-5,15*,-5,-1,-8,12*,2
